The list is not random: actives were taken first. Their share in the collection is about 3.7%.
NPY1 pot ag: NPY-Y1 receptor potentiators or agonists, primary screen, cell-based. Neuropeptide Y receptor type 1 (Homo sapiens), P25929. NPY-Y1 expressing cells, potentiator/agonist activation. activation, % at 3.6 µM. hit rate 0.37% among 220,000; in the data active means activation above about 33%, passing the limit was not always enough;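 further: cells stimulated with NPY at EC10 then isoproterenol at EC100; 0% = low agonist plus stimulus and 100% = saturating agonist plus stimulus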
NPY Y2 blocker: NPY-Y2 receptor antagonists, primary screen, cell-based; Neuropeptide Y receptor type 2 (Homo sapiens), P49146; NPY-Y2 expressing cells, antagonist mode; inhibition, % at 2.7 µM; hit rate 0.99% among 140,000; in the data active means inhibition above about 17%;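 further: 0% = vehicle with agonist challenge and 100% = reference antagonist with challenge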
NPY2 pot ag: NPY-Y2 potentiators or agonists, primary screen, cell-based; Neuropeptide Y receptor type 2 (Homo sapiens), P49146; cells expressing NPY-Y2, potentiator/agonist read-out; activation, % at 3.6 µM; hit rate 0.45% among 220,000; AID 1359, 2008; in the data active means activation above about 27%;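 further: cells stimulated with NPY near EC25 plus isoproterenol at EC100; 0% = vehicle plus submaximal agonist and 100% = vehicle plus saturating agonist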
Furin inh: human furin inhibitors, primary screen, biochemical, fluorescence intensity. P09958. purified furin, fluorogenic substrate cleavage. inhibition, % at 20 µM or 30 µM. hit rate 0.061% among 220,000. AID 463115, 2010; in the data active means inhibition above about 25%
Target sequence (P09958 108-714 limits assumed): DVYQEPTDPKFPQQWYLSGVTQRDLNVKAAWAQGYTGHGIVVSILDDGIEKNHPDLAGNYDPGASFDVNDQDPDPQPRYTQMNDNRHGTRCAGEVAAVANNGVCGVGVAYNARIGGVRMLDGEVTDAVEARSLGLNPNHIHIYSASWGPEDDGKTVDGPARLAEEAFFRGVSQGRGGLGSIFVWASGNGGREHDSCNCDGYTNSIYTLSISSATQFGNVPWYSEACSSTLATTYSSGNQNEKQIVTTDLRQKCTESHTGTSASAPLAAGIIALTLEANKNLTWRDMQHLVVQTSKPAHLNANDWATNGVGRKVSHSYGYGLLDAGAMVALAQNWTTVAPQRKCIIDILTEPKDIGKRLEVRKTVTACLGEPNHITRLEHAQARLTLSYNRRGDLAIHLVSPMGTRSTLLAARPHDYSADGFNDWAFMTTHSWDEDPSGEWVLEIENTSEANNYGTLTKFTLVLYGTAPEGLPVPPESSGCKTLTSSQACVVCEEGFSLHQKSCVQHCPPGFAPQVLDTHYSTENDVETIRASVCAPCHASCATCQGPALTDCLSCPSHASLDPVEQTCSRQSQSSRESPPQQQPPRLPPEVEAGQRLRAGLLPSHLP
KCC2 mod: KCC2 cotransporter modulators, thallium flux, primary screen, cell-based, HEK293 KCC2, FluoZin-2 fluorescence, MLSMR; hit rate 2.2% among 190,000; B-score of Tl+ flux slope (higher = more flux/activation; lower = inhibition) at 10 µM; KCC2 cells, thallium flux FluoZin-2 fluorescence; Solute carrier family 12 member 5 (Homo sapiens), Q9H2X9; AID 1456, 2008;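 active means thallium flux slope and its plate-corrected score both differing from the plate sample mean at a set confidence after two filtering rounds, in either direction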;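 further: slope of fluorescence scaled to starting intensity during 10 to 20 s after thallium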
NPY-Y1 antag: NPY-Y1 receptor antagonists, primary screen, cell-based | HEK293-CNG Y1 cells, membrane potential fluorescence; NPY at EC95, then isoproterenol | inhibition, % at 3.6 µM | Neuropeptide Y receptor type 1 (Homo sapiens), P25929 | hit rate 1% among 200,000 | AID 1040, 2008;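 active means inhibition above the campaign mean inhibition of all tested compounds plus 3 SD, cut at about 20% in these data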;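 further: 0% = DMSO wells given NPY plus isoproterenol and 100% = isoproterenol alone without NPY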
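Material: Y1- and CNG-channel-expressing HEK293 cells / Probe or stimulus: NPY 25 nM then isoproterenol 1 µM plus Ro 20-1724 25 µM / Doses: 3.6 µM single dose, DMSO 0.4% / Schedule: compound incubation 1 h at room temperature, readout 45 min post-stimulation / Signal: membrane potential fluorescence / Benchmarks: isoproterenol-only wells as full block versus NPY-plus-isoproterenol wells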
KCC2 secondary: KCC2 modulators in sodium-free buffer, confirmation, cell-based, HEK293 KCC2, thallium flux, secondary assay; shares compounds with KCC2 mod; FluoZin2 fluorescence; active compounds read high; normalised thallium flux (F/F0 slope) at 10 µM; hit rate 15% among 3,700;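 active means thallium flux slope above the same plate's solvent-only control mean plus 3 SD; inconclusive means the two replicate wells disagree; inactive means no significant difference from solvent-only control wells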
KCC2 bumet counter: thallium flux persisting under bumetanide in KCC2 cells, confirmation, counter-screen for KCC2 modulator project, cell-based, HEK293 KCC2, FluoZin2, secondary assay 3 | shares compounds with KCC2 mod | HEK293-KCC2 + bumetanide/ouabain; active compounds read high | normalized thallium flux at 10 µM | hit rate 49% among 3,700;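 active means thallium entry rate above the same plate's blocked-transporter control wells by more than 3 SD; inconclusive means the two repeat wells disagree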;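 further: raw slope of fluorescence over initial fluorescence between 10 and 20 s after thallium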
KCC2 secondary2: KCC2 modulators without ouabain present, confirmation, cell-based, HEK293 KCC2, thallium flux, FluoZin2, secondary assay 2. shares compounds with KCC2 mod. hit rate 23% among 3,700. AID 1715, 2009. normalized thallium flux at 10 µM. thallium flux FluoZin2 fluorescence; actives lie on both sides; F/F0 rise rate, 10–20 s post-thallium;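 active means thallium flux slope more than 3 SD above or below the plate's solvent-only control mean, mostly below; inconclusive means the two repeat wells disagreed; inactive means no significant shift from solvent-only controls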;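 further: raw slope with 0.1% DMSO as baseline and bumetanide as block control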
HEK293 Tl flux: thallium flux modulation in parental HEK cells, confirmation, counter-screen for KCC2 modulator project, cell-based, counterscreen 1; shares compounds with KCC2 mod; HEK293 parental cells, thallium flux FluoZin2, ouabain; baseline-ratio fluorescence slope, 10–20 s after thallium; thallium flux rate (normalised fluorescence) at 10 µM; hit rate 46% among 3,700;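 active means thallium flux rate significantly above the same plate's solvent-only control wells, beyond their mean plus 3 SD; inconclusive means the two replicate wells gave conflicting results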
KCC2 retest ouab: KCC2 inhibitors and activators, ouabain retest, confirmation, HEK-KCC2 cells. shares compounds with KCC2 mod. HEK293-KCC2, thallium flux FluoZin2 fluorescence; bidirectional: low = inhibitor, high = activator. hit rate 48% among 3,700. raw Tl+ flux slope (below DMSO = inhibition, above = activation) at 10 µM. AID 1717, 2009;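 active means thallium flux slope beyond 3 SD from same-plate DMSO control mean in most replicates, usually higher, sometimes lower; inconclusive means repeat tests gave conflicting results; inactive means no significant difference from controls in most replicates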;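 further: slope of initial-normalized fluorescence between seconds 10 and 20 after thallium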
HEK293 Tl flux2: native HEK Tl+ uptake effects, second counter-screen – HEK cells, counterscreen 2, counter-screen for KCC2 modulator project, confirmation; shares compounds with KCC2 mod; HEK293 parental, thallium flux FluoZin-2 fluorescence slope; thallium flux slope at 10 µM; hit rate 33% among 3,700; AID 1718, 2009;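 active means thallium flux slope above the same plate's solvent-control mean plus 3 SD in both duplicate wells; inconclusive means duplicate wells that disagreed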;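 further: run without ouabain in cells lacking the KCC2 cotransporter; slope of fluorescence scaled to its starting value between 10 and 20 s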
* hit, by the source's call.

For Oc1c(N=NC(=S)Nc2ccccc2F)c2ccccc2n1Cc1cccc(Cl)c1 the results were NPY1 pot ag -2, NPY2 pot ag -4, Furin inh -11, KCC2 mod 3.6 and NPY-Y1 antag 11.
For O=C(CCSc1ccccc1)NCCSCc1ccccc1 the results were NPY1 pot ag -6, NPY Y2 blocker 5, NPY2 pot ag -14, Furin inh -5, KCC2 mod -3.5*, NPY-Y1 antag 8, KCC2 secondary inconclusive, KCC2 bumet counter 0.0039, KCC2 secondary2 0.022*, HEK293 Tl flux inconclusive, KCC2 retest ouab 0.013* and HEK293 Tl flux2 inconclusive.
`O=S1(=O)N=C(N2CCN(Cc3ccccc3)CC2)c2ccccc21` gave NPY1 pot ag -1, NPY Y2 blocker 1, NPY2 pot ag 14, Furin inh -15, KCC2 mod -6*, NPY-Y1 antag 1, KCC2 secondary 0.0065, KCC2 bumet counter 0.0044, KCC2 secondary2 0.024*, HEK293 Tl flux 0.008, KCC2 retest ouab inconclusive and HEK293 Tl flux2 0.011.
Screening O=C(CN1C(=O)C2CC=CCC2C1=O)Nc1nnc(SCc2c(Cl)cccc2Cl)s1 (stereo unspecified) returned NPY1 pot ag -1, NPY Y2 blocker 5, NPY2 pot ag 6, Furin inh -15, KCC2 mod 0.052 and NPY-Y1 antag 3.
CCc1ccc(Nc2nnc(SCC(=O)NC(=O)c3cccn3C)s2)cc1 was read as NPY1 pot ag 2, NPY2 pot ag 1, Furin inh -26, KCC2 mod -4.9*, NPY-Y1 antag -5, KCC2 secondary 0.005, KCC2 bumet counter 0.0047, KCC2 secondary2 0.025*, HEK293 Tl flux inconclusive, KCC2 retest ouab 0.012* and HEK293 Tl flux2 0.01.
`COC(=O)c1cn(-c2ccccc2)nc1-c1ccc(OC)cc1` gave NPY1 pot ag -27, NPY2 pot ag -4, Furin inh -14, KCC2 mod -0.12 and NPY-Y1 antag 7.
Cc1cccc(-c2nc(=S)c3c(o2)CCCC3)c1 was read as NPY1 pot ag -1, NPY Y2 blocker 2, NPY2 pot ag -1, Furin inh -4, KCC2 mod 53*, NPY-Y1 antag 5, KCC2 secondary 0.015*, KCC2 bumet counter 0.03*, KCC2 secondary2 0.028, HEK293 Tl flux 0.015*, KCC2 retest ouab inconclusive and HEK293 Tl flux2 inconclusive.
Screening Cc1ccc(S(=O)(=O)N=S(CCO)CCO)cc1 returned NPY1 pot ag -4, NPY Y2 blocker 0, NPY2 pot ag -4, Furin inh -12, KCC2 mod 1.7 and NPY-Y1 antag -1.
For O=C(Nc1nnc(C2CC2)o1)c1ccc(S(=O)(=O)N2CCCc3ccccc32)cc1 the results were Furin inh -14, KCC2 mod 4.4*, KCC2 secondary 0.012*, KCC2 bumet counter 0.025*, KCC2 secondary2 0.032, HEK293 Tl flux 0.012*, KCC2 retest ouab inconclusive and HEK293 Tl flux2 0.011.
`CCn1c(O)c(N=NC(=S)NCC2CCCO2)c2ccccc21` (stereo unspecified) gave NPY1 pot ag -10, NPY2 pot ag -7, Furin inh -4, KCC2 mod 53*, NPY-Y1 antag 1, KCC2 secondary 0.0071, KCC2 bumet counter 0.078*, KCC2 secondary2 0.058*, HEK293 Tl flux 0.055*, KCC2 retest ouab 0.067* and HEK293 Tl flux2 0.056*.
For COc1ccc(C(CNC(=O)c2cncc(Br)c2)N(C)C)cc1 (stereo unspecified) the results were NPY1 pot ag 21, NPY2 pot ag 9, Furin inh -31, KCC2 mod 0.11 and NPY-Y1 antag -2.
`O=S(=O)(NC(=NCc1ccccc1)c1ccc(F)cc1)c1ccc(Cl)cc1` gave NPY1 pot ag -28, NPY2 pot ag -17, Furin inh -28, KCC2 mod 1.3 and NPY-Y1 antag 4.
For CC(C)c1ccc(NC(=O)c2csnn2)cc1 the results were NPY1 pot ag 31, NPY Y2 blocker -3, NPY2 pot ag 1, Furin inh -10, KCC2 mod 6.7*, NPY-Y1 antag 4, KCC2 secondary 0.016, KCC2 bumet counter 0.0042, KCC2 secondary2 0.029, HEK293 Tl flux 0.007, KCC2 retest ouab 0.015 and HEK293 Tl flux2 0.0098.
Cc1ccc(CN2CCN(C3CCOCC3)CC2CCO)cc1 (stereo unspecified) was read as NPY1 pot ag 9, NPY2 pot ag 3, Furin inh -22 and NPY-Y1 antag 3.

Screening data: PubChem BioAssay, several laboratories
